≈ marks a conversion by molar mass, not a printed value.

The nature of data set [1]: Antiviral activity against HIV1 BH10 harboring wild type reverse transcriptase infected in primary MT4 cells assessed as inhibition of virus-induced cytopathogenicity after 4 days by MTS assay. Particulars: Human immunodeficiency virus 1, MT4, 96 h. Format: functional, cell-based, Human immunodeficiency virus type 1 BH10. (Protection from cytopathic effect is a common read-out in antiviral testing.)

Data set [2] deals with Human immunodeficiency virus 1. As to the kind of experiment: Antiviral activity against HIV1 harboring reverse transcriptase Y181C mutant infected in primary MT4 cells assessed as inhibition of virus-induced cytopathogenicity after 4 days by MTS assay. The note with it: Human immunodeficiency virus 1, MT4, 96 h. The format is functional, organism-based.
In data set [3] the test system is Human immunodeficiency virus 1. The data set is described as follows: Antiviral activity against HIV1 harboring reverse transcriptase K103N mutant infected in primary MT4 cells assessed as inhibition of virus-induced cytopathogenicity after 4 days by MTS assay. Format: functional, organism-based. Particulars: Human immunodeficiency virus 1, MT4, 96 h.
Data set [4] relates to Human immunodeficiency virus 1. The data set is described as follows: Antiviral activity against HIV1 harboring reverse transcriptase Y181C/K103N double mutant infected in primary MT4 cells assessed as inhibition of virus-induced cytopathogenicity after 4 days by MTS assay. The format is functional, organism-based. The note with it: Human immunodeficiency virus 1, MT4, 96 h.

Data set [5] in a line: Aqueous solubility of the compound at pH 7. Format: physicochemical. Particulars: aqueous medium.
A short description of data set [6]: Cmax in fasted Sprague-Dawley rat at 2 mg/kg, iv after 0.083 to 24 hrs by LC-MS/MS method. Set-up: dose 2 mg/kg, route intravenous. The format is ADME, organism-based. The note with it: in vivo.
The nature of data set [7]: Cmax in fasted Sprague-Dawley rat at 10 mg/kg, po after 0.083 to 24 hrs by LC-MS/MS method. The format is ADME, organism-based. The note with it: in vivo. Set-up: dose 10 mg/kg, route oral. Put shortly: (§1)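 Fasted Sprague Dawley rats received 10 mg/kg orally in 10% dimethylacetamide/10% ethanol/80% PEG400. Plasma was stored at -70 °C until LC-MS/MS quantitation. Values are mean parameters (n=3 or 2).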

Data set [8] can be described thus: Cmax in fed beagle dog at 1 mg/kg, iv after 0.083 to 24 hrs by LC-MS/MS method. The format is ADME, organism-based, Canis lupus familiaris. Set-up: dose 1 mg/kg, route intravenous. The note with it: in vivo. In outline:
(§2)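 Fed beagle dogs and fed male cynomolgus monkeys were dosed at 1 mg/kg IV or 5 mg/kg PO in 10% dimethylacetamide/10% ethanol/80% PEG400. Femoral-vein blood was drawn predose and at 0.083–24 h into lithium-heparin tubes. Plasma was stored at -70 °C and parent drug was measured by LC-MS/MS. Values are mean parameters (n=3 or 2).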

Data set [9] can be described thus: Cmax in fed beagle dog at 5 mg/kg, po after 0.083 to 24 hrs by LC-MS/MS method. The format is ADME, organism-based, Canis lupus familiaris. Set-up: dose 5 mg/kg, route oral. Particulars: in vivo. In outline:
as §2

The nature of data set [10]: Cmax in fed cynomolgus monkey at 1 mg/kg, iv after 0.083 to 24 hrs by LC-MS/MS method. Format: ADME, organism-based, Macaca fascicularis. Set-up: dose 1 mg/kg, route intravenous. Particulars: in vivo. Put shortly:
as §2

The nature of data set [11]: Cmax in fed cynomolgus monkey at 5 mg/kg, po after 0.083 to 24 hrs by LC-MS/MS method. Format: ADME, organism-based, Macaca fascicularis. Set-up: dose 5 mg/kg, route oral. The note with it: in vivo. Put shortly:
as §2

Data set [12] in a line: Tmax in fed cynomolgus monkey at 5 mg/kg, po by LC-MS/MS method. The format is ADME, organism-based, Macaca fascicularis. Particulars: in vivo. Put shortly: as §2
Data set [13] in a line: Half life in fasted Sprague-Dawley rat at 2 mg/kg, iv by LC-MS/MS method. The format is ADME, organism-based. Particulars: in vivo.
Data set [14] in a line: Half life in fasted Sprague-Dawley rat at 10 mg/kg, po by LC-MS/MS method. Format: ADME, organism-based. Particulars: in vivo. In outline: as §1
Data set [15] in a line: Half life in fed beagle dog at 1 mg/kg, iv by LC-MS/MS method. The note with it: in vivo. Format: ADME, organism-based, Canis lupus familiaris. Put shortly:
as §2

A short description of data set [16]: Half life in fed beagle dog at 5 mg/kg, po by LC-MS/MS method. Format: ADME, organism-based, Canis lupus familiaris. The note with it: in vivo. Put shortly:
as §2

Data set [17] is described as follows: Half life in fed cynomolgus monkey at 1 mg/kg, iv by LC-MS/MS method. Format: ADME, organism-based, Macaca fascicularis. Particulars: in vivo. In outline:
as §2

The nature of data set [18]: Half life in fed cynomolgus monkey at 5 mg/kg, po by LC-MS/MS method. The format is ADME, organism-based, Macaca fascicularis. The note with it: in vivo. Put shortly: as §2
Data set [19] can be described thus: Clearance in fasted Sprague-Dawley rat at 2 mg/kg, iv after 0.083 to 24 hrs by LC-MS/MS method. Format: ADME, organism-based. Particulars: in vivo.
Data set [20] is described as follows: Clearance in fed beagle dog at 1 mg/kg, iv after 0.083 to 24 hrs by LC-MS/MS method. Format: ADME, organism-based, Canis lupus familiaris. The note with it: in vivo. In outline:
as §2

Data set [21] is described as follows: Clearance in fed cynomolgus monkey at 1 mg/kg, iv after 0.083 to 24 hrs by LC-MS/MS method. Particulars: in vivo. Format: ADME, organism-based, Macaca fascicularis. In outline:
as §2

Data set [22] is described as follows: Oral bioavailability in fed beagle dog at 5 mg/kg after 0.083 to 24 hrs by LC-MS/MS method. The format is ADME, organism-based, Canis lupus familiaris. Particulars: in vivo. Put shortly: as §2
Data set [23] in a line: Oral bioavailability in fed cynomolgus monkey at 5 mg/kg after 0.083 to 24 hrs by LC-MS/MS method. The format is ADME, organism-based, Macaca fascicularis. Particulars: in vivo. In outline:
as §2

A short description of data set [24]: Half life in rat hepatocytes. Format: ADME, cell-based, Hepatocyte. Put shortly:
(§3)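 Metabolic stability was measured in hepatocytes as the half-life (min) of parent compound depletion. Values come from independent experiments using hepatocytes from 5 to 7 donors.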

Data set [25] can be described thus: Half life in dog hepatocytes. The format is ADME, cell-based, Canis lupus familiaris, Hepatocyte. Put shortly: as §3
Data set [26] is described as follows: Half life in monkey hepatocytes. Format: ADME, cell-based, Macaca mulatta, Hepatocyte. The note with it: rhesus monkey. In outline:
as §3

The subject of data set [27] is Human immunodeficiency virus 1. The data set is described as follows: Potency index, ratio of EFV EC50 to compound EC50 for HIV1 harboring reverse transcriptase K103N mutant. The format is functional.
The subject of data set [28] is Human immunodeficiency virus 1. As to the kind of experiment: Potency index, ratio of EFV EC50 to compound EC50 for HIV1 harboring reverse transcriptase Y181C/K103N double mutant. Format: functional.
Data set [29] can be described thus: Selectivity ratio of EC50 for HIV1 harboring reverse transcriptase Y181C/K103N double mutant to EC50 for HIV1 BH10 harboring wild type reverse transcriptase. Format: functional.

As to `COP(=O)(c1cccc(-n2cccn2)c1)c1c(C(N)=O)[nH]c2ccc(Cl)cc12` (centres undefined), the EC50 was 4.5 nM in data set [1], 59 nM in data set [2], 102 nM in data set [3] and greater than 1000 nM in [4].

As for `COP(=O)(c1cc(C)cc(/C=C/C#N)c1)c1c(C(N)=O)[nH]c2ccc(Cl)cc12` (single isomer, unassigned; form 1) [FOSDEVIRINE], the EC50 in [1] came to 1 nM; in data set [2], 1.3 nM; in [3], 2.8 nM; in data set [4] it was 11 nM. Also, in data set [5], the solubility was determined as 20 µM (≈ 8.28 µg/mL). The Cmax in data set [6] was found to be 88 ng/mL; in data set [7] it was 25 ng/mL; in data set [8], 290 ng/mL; in data set [9], 18 ng/mL; in data set [10], 1460 ng/mL; in data set [11], 945 ng/mL. Further, the Tmax in [12] came out at 3 h. Besides, the half-life is 0.2 h in data set [13]; 5.9 h in [14]; 3.9 h in data set [15]; 2.4 h in [16]; 2 h in data set [17]; 3.1 h in data set [18]. Besides, the half-life in [24] came out at 0.283 h; in data set [25] it was 0.35 h; in data set [26], 0.867 h. In addition, the clearance was 1.18 mL/min/kg in [19], 30.5 mL/min/kg in [20] and 5.5 mL/min/kg in data set [21]. Moreover, the results for the bioavailability in data set [22] and in [23] were 4% and 42%, respectively. The entries for the “Ratio EC50” value in data set [27] and in data set [28] were 30 and 4, respectively.

For the compound `COP(=O)(c1cc(F)cc(F)c1)c1c(C(N)=O)[nH]c2ccc(Cl)cc12` (centres undefined), the EC50 in data set [1] worked out at 0.7 nM; in data set [2] it was 6.5 nM; in data set [3] it was 25.5 nM; in data set [4], 642 nM.

`COP(=O)(c1cccc2ccccc12)c1c(C(N)=O)[nH]c2ccc(Cl)cc12` (centres undefined): the EC50 in [1] is 17.5 nM; in data set [2], 357 nM; in data set [3] it was 727 nM; in [4] it was greater than 1000 nM.

`COP(=O)(c1cccs1)c1c(C(N)=O)[nH]c2ccc(Cl)cc12` (centres undefined): the EC50 is 0.3 nM in data set [1], 3.4 nM in [2], 8.6 nM in [3] and greater than 1000 nM in data set [4].

Regarding `COP(=O)(c1cccc(C(C)C)c1)c1c(C(N)=O)[nH]c2ccc(Cl)cc12` (centres undefined), the EC50 in data set [1] is 0.5 nM; in data set [2], 8.4 nM; in data set [3], 1.6 nM; in [4], 92.6 nM. Also, in data set [5], the concentration in solution (solubility) came to 0.8 µM (≈ 0.313 µg/mL).

Take `COP(=O)(c1cc(C)cc(CCC#N)c1)c1c(C(N)=O)[nH]c2ccc(Cl)cc12` (centres undefined): the EC50 in data set [1] came to 0.7 nM; in data set [2] it was 0.7 nM; in [3], 3.5 nM; in [4] it was 28.5 nM.

Take `COc1cc(C)cc(P(=O)(OC)c2c(C(N)=O)[nH]c3ccc(Cl)cc23)c1` (centres undefined): the EC50 in data set [1] is 0.4 nM; in [2] it was 9 nM; in data set [3], 23 nM; in data set [4], 663 nM.

On to `COP(=O)(c1cc(C)cc(Br)c1)c1c(C(N)=O)[nH]c2ccc(Cl)cc12` (centres undefined), for which the EC50 came out at 3 nM in data set [1], 6 nM in data set [2], 25 nM in data set [3] and 368 nM in data set [4].

As for `COP(=O)(c1cc(C)cc(OCC#N)c1)c1c(C(N)=O)[nH]c2ccc(Cl)cc12` (centres undefined), in data set [29], the Ratio EC50 is greater than 1000. Moreover, the EC50 in data set [1] was 0.08 nM; in data set [2], 8.7 nM; in data set [3], 1.8 nM; in data set [4], 111 nM.

On to `COP(=O)(c1cc(C)cc(Cl)c1)c1c(C(N)=O)[nH]c2ccc(Cl)cc12` (centres undefined), for which the EC50 in data set [1] came out at 1.1 nM; in [2] it was 5.6 nM; in [3], 18.8 nM; in data set [4] it was 114 nM.

`COP(=O)(c1cc(Cl)cc(Cl)c1)c1c(C(N)=O)[nH]c2ccc(Cl)cc12` (centres undefined): the EC50 in data set [1] is 0.3 nM; in data set [2] it was 1.7 nM; in data set [3], 19.9 nM; in [4] it was 248 nM.

As a reminder, the EC50 is the concentration giving half of the maximal effect. A word on the solubility: it is the dissolved amount per volume that the medium holds. As a reminder, the Cmax is the maximum level reached in the sampled fluid or tissue. For orientation: Tmax means the time from dosing to the highest level. The half-life is the time needed for the level to fall by half in the phase considered. For orientation: clearance means the volume of plasma or blood freed of the substance per unit of time. The bioavailability is dose-corrected exposure relative to a reference, in per cent.
